Screening results from PubChem.
EBI2 antag: blocks human EBI2 receptor beta-arrestin signaling; P32249; EBI2 beta-arrestin recruitment, luminescence, 7a,25-OHC stimulated; inhibition, % at 5 µM; 360,000 compounds, 0.81% hits; in the data active = inhibition above about 38%;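 also: enzyme fragment complementation signal reports receptor beta-arrestin coupling in cells; 0% = agonist plus DMSO wells and 100% = wells without agonist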
CXCR6 block: blocks human CXCR6 beta-arrestin recruitment | O00574 | CHO-K1 PathHunter CXCR6 beta-arrestin, luminescence | inhibition, % at 20 µM | 360,000 compounds, 0.36% hits; in the data active = inhibition above about 34%, passing the limit was not always enough;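 also: antagonist mode with CXCL16 agonist at 10 nM final; 0% = 10 nM CXCL16 with DMSO and 100% = unstimulated wells without agonist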
Target sequence (O00574 whole entry, looked up): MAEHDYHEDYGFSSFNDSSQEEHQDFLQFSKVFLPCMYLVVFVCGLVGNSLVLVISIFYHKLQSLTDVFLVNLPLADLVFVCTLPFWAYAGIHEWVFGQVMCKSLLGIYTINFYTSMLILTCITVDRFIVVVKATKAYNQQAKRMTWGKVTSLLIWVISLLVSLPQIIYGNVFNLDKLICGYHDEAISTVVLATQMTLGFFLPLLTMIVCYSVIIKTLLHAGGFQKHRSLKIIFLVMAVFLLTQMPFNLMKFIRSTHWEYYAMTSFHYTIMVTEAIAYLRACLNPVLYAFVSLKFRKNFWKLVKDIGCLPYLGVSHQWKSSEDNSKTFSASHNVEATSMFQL
m5-HT2A agonist: activates the mouse 5-HT2A serotonin receptor. activation, % at 7.6 µM. CHO-K1 mHTR2A beta-arrestin complementation, luminescence; percent of 30 µM serotonin response. AID 624169. P35363. 360,000 compounds, 0.66% hits;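 active = activation above a run cutoff, the mean activation of all tested compounds plus 3 SD, cut at about 14% in these data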;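 also: 0% = plate median of compound wells and 100% = 30 µM serotonin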
APJ agonist: agonists of human APJ apelin receptor; 330,000 compounds, 0.11% hits; activation, % at 20 µM; CHO-K1 APJ PathHunter beta-arrestin, luminescence; 0% DMSO wells, 100% apelin; P35414;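 active = activation more than six SD over the plate average, tested at 20 µM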;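 also: 0% = DMSO alone and 100% = apelin-13 at 10 nM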
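Test system – PathHunter CHO-K1 APJ (AGTRL-1) beta-arrestin reporter cells · Input – 1000 cells/well · Compound – single test compound dose, 20 µM final, 1% DMSO · Times – compound stimulation 90 min at 25 °C, detection 60 min · Technique – beta-gal luminescence · Read-out basis – APJ–arrestin association signal · Control set – negative DMSO alone, positive Apelin-13 at 10 nM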
CCR6 antag: antagonists of human CCR6 receptor; 340,000 compounds, 0.49% hits; P51684; CHO-K1 CCR6 PathHunter beta-arrestin, luminescence, CCL20-stimulated; inhibition, % at 20 µM;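 active = compounds whose inhibition of the agonist-driven luminescence signal at 20 µM reaches about 50%, limit read from the data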;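 also: cells stimulated with CCL20 at 14 nM final; plate controls were DMSO with CCL20 for no effect and DMSO without agonist for full effect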
APJ antag: APJ receptor antagonism; CHO-K1 APJ beta-arrestin complementation, luminescence; inhibition, % at 20 µM; 330,000 compounds, 0.32% hits; P35414;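 active = inhibition above about 40% at 20 µM, limit read from the data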;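 also: cells challenged with 10 nM apelin-13 agonist together with compound; plate controls were apelin-13 plus DMSO wells for no effect and DMSO wells lacking apelin-13 for full effect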
MOR ag counter: OPRM1 agonism in mouse HTR2A counterscreen; activation, % at 9.3 µM; AID 624380; 2,300 compounds, 5.3% hits; U2OS OPRM1 beta-arrestin PathHunter, luminescence; DMSO 0%, DAMGO 9.3 µM 100%; shares compounds with m5-HT2A agonist;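 active = mean activation above the mean of DMSO-only wells plus 3 SD, cut at about 0.5% in these data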
Target sequence (P35372 whole entry, looked up): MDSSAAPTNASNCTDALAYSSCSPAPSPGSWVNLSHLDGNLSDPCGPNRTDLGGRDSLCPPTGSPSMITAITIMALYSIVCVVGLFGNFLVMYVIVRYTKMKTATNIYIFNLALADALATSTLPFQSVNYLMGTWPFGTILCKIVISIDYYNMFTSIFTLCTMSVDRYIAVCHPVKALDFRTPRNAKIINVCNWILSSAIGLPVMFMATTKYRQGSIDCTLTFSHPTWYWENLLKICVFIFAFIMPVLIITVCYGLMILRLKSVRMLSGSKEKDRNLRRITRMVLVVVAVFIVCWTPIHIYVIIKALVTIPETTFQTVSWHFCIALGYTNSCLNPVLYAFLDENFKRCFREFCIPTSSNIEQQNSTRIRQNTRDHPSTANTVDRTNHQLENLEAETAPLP
HTR2A ag conf: mouse HTR2A agonism confirmed | shares compounds with m5-HT2A agonist | CHO-K1 PathHunter beta-arrestin recruitment, luminescence; DMSO 0%, 30 µM serotonin 100% | activation, % at 7.6 µM | 2,300 compounds, 19% hits | AID 624381;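 active = mean activation across triplicates above the hit threshold derived in the original primary screen, cut at about 15% in these data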
Starred values were filed as active, the others as inactive; x = not tested or not shown. An excerpt weighted towards active compounds, which were near 2.1% of everything screened.

SMILES | EBI2 antag | CXCR6 block | m5-HT2A agonist | APJ agonist | CCR6 antag | APJ antag | MOR ag counter | HTR2A ag conf
CCCCNC(=O)C[C@@H]1C[C@@]2(C(=O)OCC)CCCC=C2N(CCC2=CCCCC2)C1=O | 3.6 | x | -5.9 | x | x | x | x | x
COc1cc(NC(=O)c2c(F)c(F)c(OC)c(F)c2F)ccc1NC(=O)c1cccs1 | -3.4 | 0.2 | 16.2* | 0.4 | 14.2 | -13.3 | -0.7 | -5.9
CC(C)c1ccc(NC(=O)Nc2nc(C(N)COCc3ccccc3)cs2)cc1 (stereo unspecified) | 5.8 | -14.9 | 9.9 | x | x | x | x | x
COc1cc(-c2ccc3sc(-c4ccsc4)c(C#CCO)c3c2)cc(OC)c1OC | -1.9 | -11.1 | 18.2* | 1.4 | -9.2 | -5.0 | -0.3 | 2.9
Cc1cccn2c(=O)nc(SCC(=O)NCc3ccccc3)nc12 | 8.9 | -0.4 | 15.5* | -6.3 | 10.5 | 17.0 | -0.6 | -3.8
O=C(NCCCc1ccccc1)c1cccc(S(=O)(=O)N2CCOCC2)c1 | -1.1 | -2.7 | 15.4* | -2.7 | 3.9 | 22.4 | -0.2 | -2.1
COc1cccc(N2CCN(Cc3nc(N)nc(N4CCCc5ccccc54)n3)CC2)c1 | -18.6 | 10.8 | 16.5* | -7.8 | -4.4 | 22.4 | -0.5 | 41.6*
CCC(c1nnnn1-c1ccc2c(c1)OCCO2)N1CCN(C/C=C/c2ccccc2)CC1 (stereo unspecified) | 17.6 | -8.7 | 19.8* | x | x | x | -0.6 | 61.9*
C=CCN1C(=O)C(O)(CC(=O)c2ccc(N)cc2)c2ccccc21 (stereo unspecified) | -23.2 | 1.5 | 23.0* | -1.5 | 4.4 | 9.4 | -0.7 | -4.3
C[n+]1ccc(CC2C(=[N+]([O-])[O-])C=Nc3ncnn32)cc1 (stereo unspecified) | -4.1 | 4.3 | 5.0 | x | 4.1 | x | x | x
O=C(CSc1nc2ccc(Nc3nc(N4CCOCC4)nc(N4CCOCC4)n3)cc2s1)N1CCOCC1 | 2.0 | -3.7 | 14.5* | -1.9 | -7.4 | -9.0 | -0.5 | -3.1
O=C(c1ccco1)N1CCN(CCCCN2C(=O)c3ccccc3C2=O)CC1 | -5.3 | -13.3 | 17.1* | -3.5 | -0.1 | 0.5 | -0.6 | 54.4*
CCCS(=O)(=O)NC(=O)C1(C)CCCN(C(=O)c2ccccc2)C1 (stereo unspecified) | -5.5 | -2.8 | 2.2 | x | x | x | x | x
CCC(=O)c1ccc(OCC(O)CN2CCOCC2)cc1 (stereo unspecified) | -4.7 | -0.4 | 0.6 | -1.6 | -4.4 | 8.6 | x | x
CC1CCCCC1NC(=O)CSc1nnc(C(F)(F)F)n1C (stereo unspecified) | -6.5 | -8.2 | -4.8 | x | x | x | x | x
CC(=O)c1ccccc1OCC(O)Cn1ccnc1 (stereo unspecified) | 0.3 | -3.7 | 20.6* | -1.4 | 5.9 | 17.6 | -0.7 | -3.2
CC(=O)N1CCCC(C)(C(=O)Nc2ccc3nc(C)ccc3c2)C1 (stereo unspecified) | -12.2 | -5.2 | 0.3 | x | x | x | x | x
CCCCCCN1C(=O)CC(NC(=O)OCC2c3ccccc3-c3ccccc32)C/C=C\C1C(C)C (stereo unspecified) | -83.5 | 6.7 | 16.0* | x | 10.9 | x | -0.7 | -5.5
Cc1ccc(C)c(N2CCN(C(=O)C34CC5CC(C3)CC(n3nnc(C)n3)(C5)C4)CC2)c1 | -4.3 | -6.9 | -1.6 | 6.2 | -4.0 | 8.0 | x | x
Cc1ccc2[nH]c(-c3ccccc3)c(CN3CCCC3)c(=O)c2c1 | -5.5 | -8.4 | 20.4* | 6.0 | -9.3 | -30.4 | 0.2 | 11.4
OCCN(CCO)c1cc2c3ccccc3ccc2c2ccccc12 | -30.7 | -22.8 | -5.7 | x | -20.5 | x | x | x
Cc1cc(C)cc(Cn2cc(CN3CC(N4CCN(Cc5ccccc5F)CC4)CS3(=O)=O)nn2)c1 (stereo unspecified) | 4.6 | -3.4 | 14.9* | x | x | x | -0.3 | 5.4
O=C(CSC1=NCCS1)NC(NC(=O)CSC1=NCCS1)c1ccccc1 | -1.1 | 0.0 | -1.8 | -2.5 | 1.9 | 6.5 | x | x
COc1ccc(N(C)C(=O)c2cc3c(s2)-c2ccc(Cl)cc2S(=O)(=O)C3)c(OC)c1 | -28.4 | -5.9 | 14.5* | 1.0 | 10.9 | 1.5 | -0.3 | -5.0
CCCCN(CC)C(=O)Cn1ncc2c1-c1cc(C)ccc1OC2 | 3.7 | 0.5 | 16.5* | -1.5 | 11.5 | 3.9 | -0.6 | -0.6
SMILES | EBI2 antag | CXCR6 block | m5-HT2A agonist | APJ agonist | CCR6 antag | APJ antag | MOR ag counter | HTR2A ag conf
COc1cccc(C(=O)Nc2nc(-c3ccc4c(c3)OCO4)cs2)c1 | -3.4 | -2.4 | 16.3* | -1.8 | 19.0 | -11.1 | -0.5 | -6.3
Cc1cccc(NC(=O)CSc2nnc(-c3ccco3)n2CC2CCCO2)n1 (stereo unspecified) | 0.2 | -3.0 | 14.8* | 0.2 | 8.8 | -5.4 | -0.7 | -4.9
CC(=O)Nc1ccc(SC[C@H](CC(C)C)N2CCN(CCc3ccccc3)CCC2=O)cc1 | 21.5 | 6.1 | 19.2* | -1.2 | 9.5 | -33.9 | -0.2 | 17.0*
COc1cc(C(=O)NCCCNc2nc3cc(C)c(C)cc3cc2C#N)cc(OC)c1OC | -7.9 | -10.4 | 6.2 | -2.2 | 1.1 | 11.5 | x | x
CN1CCN(C(=O)c2cnn(-c3ccccc3)c2NC(=O)c2ccccc2)CC1 | -10.3 | 6.9 | -3.8 | -2.2 | 3.2 | 13.0 | x | x
CC(C)=CCN1CCN(Cc2ccc(C#CC(C)(C)O)s2)CC1CCO (stereo unspecified) | 3.0 | 1.3 | -3.8 | -3.4 | 7.6 | -0.7 | x | x
C=C1CCC(C)C(C)(CCC2=CCOC2=O)C/C=C\C=C/1C(=O)O (stereo unspecified) | 5.8 | -7.6 | 3.6 | -2.5 | 0.4 | -17.7 | x | x
NC(c1csc(NC(=O)Nc2ccc(OC(F)(F)F)cc2)n1)C1CCCCC1 (stereo unspecified) | -2.8 | -13.4 | 13.8 | x | x | x | x | x
O=C(c1ccco1)N1CCN(CCCCOc2ccc(F)cc2)CC1 | 6.2 | 7.3 | 18.6* | -0.8 | 3.2 | -2.6 | -0.5 | 63.1*
COc1cc(CCC(=O)OCC(=O)NCC2CCCCC2)cc(OC)c1OC | -0.6 | 2.9 | 3.9 | -2.2 | 3.9 | 0.2 | x | x
C=C(C)CSc1cc(C)nc2c(-c3ccccc3)c(C)nn12 | -3.2 | 2.7 | -0.7 | -5.8 | 20.5 | 1.8 | x | x
CCn1c(SCC(=O)NC2CCCCC2)nnc1C(CO)NC(=O)c1ccccc1 (stereo unspecified) | -7.1 | 3.2 | -2.6 | 6.4 | 2.4 | -45.2 | x | x
CC1(C)CC(=O)C(=Cc2cn(-c3ccccc3)nc2-c2ccccc2)C(=O)C1 | 38.3 | -11.6 | 10.5 | 6.6 | -29.9 | -5.5 | x | x
CCCCCCn1cc(CN2CC(N3CCCCC3)CS2(=O)=O)nn1 (stereo unspecified) | -5.1 | -1.3 | 15.6* | x | x | x | 0.0 | -2.1
O=[N+]([O-])c1c(NCCCO)cc(N2CCCCCC2)c2nonc12 | -0.5 | 5.7 | -4.2 | -0.6 | 12.7 | 25.3 | x | x
N#Cc1c(/N=C/c2ccco2)sc2c1CCCCC2 | 4.0 | -4.3 | 14.4* | -2.0 | 12.4 | 7.8 | -0.4 | 21.1*
Cc1cc(NS(=O)(=O)c2ccc(NC(=O)c3ccc(Cl)cc3Cl)cc2)no1 | 1.7 | -3.7 | 2.7 | 3.8 | 1.9 | -0.5 | x | x
CCCN(C(=O)COC(=O)c1nc2nccc(C)n2n1)C1CCS(=O)(=O)C1 (stereo unspecified) | -0.5 | -0.3 | 3.8 | x | 11.2 | x | x | x
CCCc1cc(=O)n2[nH]c(NC(=O)c3ccco3)nc2n1 | -4.0 | -1.9 | -4.8 | -0.5 | 1.3 | 14.7 | x | x
